Results: ChEMBL document CHEMBL1141352, “Microbial transformation of cephalomannine by Luteibacter sp” (J Nat Prod, 2007)

Assays:
Type in all cases: functional, cell-based
[1] = system: Bel-7402; test: Cytotoxicity against human Bel7402 cells by MTT assay
Method in brief: (§1)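 Cells kept in RPMI 1640 with 10% FBS, penicillin 100 units/mL and streptomycin 100 μg/mL, at 37 °C in humidified 5% CO2. Seeded at 1200 cells/well; compounds added after 24 h and incubated 96 h. Tested at 10^-5 to 10^-9 M (five concentrations) from DMSO stocks, with 0.1% DMSO final, in triplicate wells. Viability by MTT formazan absorbance at 570 nm.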

[2] = system: HCT-8; test: Cytotoxicity against human HCT8 cells by MTT assay; method in brief: as §1
[3] = system: A549; test: Cytotoxicity against human A549 cells by MTT assay; method in brief: as §1
[4] = system: BGC-823; test: Cytotoxicity against human BGC823 cells by MTT assay; method in brief: as §1
[5] = system: A2780; test: Cytotoxicity against human A2780 cells by MTT assay; method in brief: as §1

Row | SMILES | IC50 [1] [nM] | IC50 [2] [nM] | IC50 [3] [nM] | IC50 [4] [nM] | IC50 [5] [nM]
1 | CC(=O)O[C@@]12CO[C@@H]1C[C@@H](O)[C@@]1(C)C(=O)C(=O)C3=C(C)[C@@H](O)C[C@@](O)([C@@H](OC(=O)c4ccccc4)[C@H]21)C3(C)C | > 10000 | > 10000 | > 10000 | 1380 | 4890
2 | CC(=O)O[C@H]1C(=O)[C@]2(C)[C@@H](O[C@H]3OC[C@@H](O)[C@H](O)[C@H]3O)C[C@H]3OC[C@@]3(OC(C)=O)[C@H]2[C@H](OC(=O)c2ccccc2)[C@]2(O)C[C@H](O)C(C)=C1C2(C)C | > 10000 | > 10000 | > 10000 | > 10000 | > 10000
3 | C/C=C(\C)C(=O)N[C@@H](c1ccccc1)[C@@H](O)C(=O)O[C@H]1C[C@@]2(O)[C@@H](OC(=O)c3ccccc3)[C@@H]3[C@]4(OC(C)=O)CO[C@@H]4C[C@H](O)[C@@]3(C)C(=O)[C@H](O)C(=C1C)C2(C)C | 2690 | 3290 | > 10000 | 100 | 90
4 | C/C=C(/C)C(=O)N[C@@H](c1ccccc1)[C@@H](O)C(=O)O[C@H]1C[C@@]2(O)[C@@H](OC(=O)c3ccccc3)[C@@H]3[C@]4(OC(C)=O)CO[C@@H]4C[C@@H](O)[C@@]3(C)C(=O)[C@H](O)C(=C1C)C2(C)C | 3530 | 2230 | 3240 | 790 | 350
5 | C/C=C(/C)C(=O)N[C@@H](c1ccccc1)[C@@H](O)C(=O)O[C@H]1C[C@@]2(O)[C@@H](OC(=O)c3ccccc3)[C@@H]3[C@]4(OC(C)=O)CO[C@@H]4C[C@@H](O)[C@@]3(C)C(=O)[C@H](OC(C)=O)C(=C1C)C2(C)C | 690 | 230 | 90 | 90 | 70
6 | CCC(C)C(=O)N[C@@H](c1ccccc1)[C@@H](O)C(=O)O[C@H]1C[C@@]2(O)[C@@H](OC(=O)c3ccccc3)[C@@H]3[C@]4(OC(C)=O)CO[C@@H]4C[C@@H](O)[C@@]3(C)C(=O)[C@H](OC(C)=O)C(=C1C)C2(C)C (stereo not given in full) | 3300 | 1570 | 2240 | 530 | 650
7 | C/C=C(\C)C(=O)N[C@@H](c1ccccc1)[C@@H](O)C(=O)O[C@H]1C[C@@]2(O)[C@@H](OC(=O)c3ccccc3)[C@@H]3[C@]4(OC(C)=O)CO[C@@H]4C[C@H](O)[C@@]3(C)C(=O)[C@H](OC(C)=O)C(=C1C)C2(C)C [CEPHALOMANNINE] | 920 | 310 | 100 | 100 | 100
8 | CC(=O)O[C@H]1C(=O)[C@@]2(C)[C@H]([C@H](OC(=O)c3ccccc3)[C@]3(O)C[C@H](OC(=O)[C@H](O)[C@@H](NC(=O)c4ccccc4)c4ccccc4)C(C)=C1C3(C)C)[C@]1(OC(C)=O)CO[C@@H]1C[C@@H]2O [PACLITAXEL] | 100 | 37 | 19 | 7 | 6.3
